From PMC5405180 (EBioMedicine, 2017)
Where a SMILES comes first, the peptide text is derived from it. The star is where a group is joined. Cbz = O=C(OCc1ccccc1)*

Assays:
NFAT5 [1] = assay: NFAT5-dependent GFP reporter assay; type: cell-based, murine; settings: for IC50: Mus musculus, RAW264.7, read-out: IC50, NFAT5-dependent reporter activity
Outline: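 Cells were stimulated with LPS (1 μg/ml) for 20 h alongside graded test compound or BBR. GFP was read by flow cytometry and expressed as % ΔMFI = (treated MFI − untreated MFI) × 100 / untreated MFI.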

[2] = Pharmacokinetic profile in rats; type: in vivo; settings: rat
Outline: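 Rats were dosed intravenously or orally and plasma concentration–time profiles were obtained. Half-life came from the oral profile. Oral bioavailability (F%) was calculated from oral versus intravenous exposure.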

RAW 264.7 macrophages = assay: Pro-inflammatory NFAT5 target gene expression in LPS-stimulated RAW 264.7; type: cell-based, murine
[3] = tested on: mice with collagen-induced arthritis (CIA); assay: Collagen-induced arthritis; type: in vivo
splenocytes of CIA mice = assay: LPS-stimulated splenocytes from treated CIA mice; type: in vivo; settings: splenocytes of CIA mice treated orally, LPS 1 μg/ml 24 h
Outline: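 CIA was induced in mice by CII/CFA immunization with a CII/IFA boost. Mice received oral test compound at 15 or 60 mg/kg on alternate days, or vehicle. Splenocytes from these mice were cultured with LPS (1 μg/ml) for 24 h.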

NFAT5 [4] = assay: LPS-induced NFAT5 expression and nuclear translocation; type: cell-based, murine
NFAT5 [5] = assay: High salt-induced NFAT5 and tonicity-inducible gene expression in RAW 264.7; type: cell-based, murine; settings: for high salt-induced increase in NFAT5 mRNA and protein: RAW 264.7, NaCl 45 mM 12 h, KRN2 1 μM, SB203580 5 μM
ROS = ROS production by flow cytometry; type: cell-based, murine; settings: RAW 264.7, LPS 1 µg/ml, KRN2 0.8 µM
p38 MAPK = p38 MAPK activity; type: cell-based; settings: RAW 264.7, LPS 1 µg/ml, KRN2 0.8 µM
NFAT1 = assay: NFAT promoter reporter assay; type: cell-based, human; settings: HEK293 cells stimulated with PMA, 1 μM
CREB = CREB promoter reporter assay; type: cell-based; settings: 1 µM test compound
ELK = ELK promoter reporter assay; type: cell-based; settings: 1 µM test compound
NFAT5 promoter = assay: Nfat5 promoter GFP reporter assay; type: cell-based, murine; settings: RAW 264.7, 1 μM
Outline: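 RAW 264.7 cells carried a GFP reporter containing two NF-κB binding sites from upstream of the Nfat5 gene. Cells were preincubated with test compound (1 μM) for 1 h, then stimulated for 20 h with either LPS (1 μg/ml) or NaCl (45 mM). GFP was measured by flow cytometry as % ΔMFI relative to untreated cells. Three independent experiments.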

NF-κB p65 = assay: p65 phosphorylation/translocation and IκB degradation; type: cell-based, murine; settings: RAW 264.7, LPS 1 µg/ml
Outline: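 RAW 264.7 cells were incubated in cytoplasmic lysis buffer for 15 min on ice and centrifuged; the supernatant was taken as the cytosolic fraction. The pellet was taken up in nuclear lysis buffer and spun for 20 min at 12,000 rpm. Fractions were run on SDS-PAGE, transferred to nitrocellulose and probed for p65, with NMP p84 and α-tubulin as fraction markers, using ECL detection. Whole-cell lysates were prepared in RIPA buffer for 15 min at 4 °C and protein measured by Bradford assay.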

[6] = target: NF-κB p65 binding to the Nfat5 promoter (Mus musculus, UniProt Q04207); assay: ChIP assay; type: cell-based, murine; settings: RAW 264.7, 1 μM, LPS 1 μg/ml 12 h
Outline: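 RAW 264.7 cells were pretreated with test compound (1 μM) for 1 h, then given LPS (1 μg/ml) for 12 h. Cells were fixed in 1% formaldehyde for 10 min at 37 °C, nuclei isolated and chromatin sonicated, with an input aliquot kept. Immunoprecipitation used anti-p65. DNA was extracted with phenol/chloroform, ethanol-precipitated and PCR-amplified with Nfat5 promoter primers; Nfat5 exon primers served as negative control. Three independent experiments.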

[7] = target: NF-κB p65 binding to Nfat5 promoter 1 (Homo sapiens, UniProt Q04206); assay: Electrophoretic mobility shift assay; settings: recombinant p65 400 ng; KRN2 5, 20, 50 μM; MG132 20 μM
RAW 264.7 cells = assay: NO production; type: cell-based, murine; settings: RAW 264.7, LPS 1 μg/ml 24 h, Griess assay
Outline: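 RAW 264.7 macrophages were kept in RPMI 1640 with 10% FBS. Cells were preincubated for 1 h with graded test compound, then stimulated with LPS (1 μg/ml) for 24 h. Supernatant was mixed with an equal volume of Griess reagent for 15 min at room temperature to give nitrite. Three independent experiments, each in triplicate, mean ± SD.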

[8] = tested on: murine peritoneal macrophages; assay: LPS-stimulated murine peritoneal macrophages; type: cell-based; settings: 0.8 μM
[9] = tested on: murine peritoneal macrophages; assay: High salt-stimulated murine peritoneal macrophages; type: cell-based; settings: NaCl 45 mM 6 h, 0.8 μM
murine splenocytes = assay: LPS-stimulated murine splenocytes; type: cell-based; settings: total splenocytes of mice, LPS 1 μg/ml 24 h, 0.8 μM
[10] = tested on: adjuvant-induced arthritis (AIA) in mice; assay: Adjuvant-induced arthritis; type: in vivo
Outline: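 AIA induced in 8-week-old C57BL/6 mice with 2 mg CFA given intradermally. Test compound was given at 3 mg/kg i.p. daily for 2 weeks, with PBS as vehicle. Ankle and footpad thickness were tracked over the 2 weeks (6 mice/group, mean ± SD). Joints were fixed in […] for 1 day and decalcified in 5% formic acid for 2 weeks. Sections were blocked with 10% goat serum, then stained overnight at 4 °C with anti-F4/80 (1/50), biotinylated anti-rabbit IgG, streptavidin-peroxidase and DAB.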

[11] = 3 mg/kg peritoneally, versus vehicle

NF-κB p65 binding to Nfat5 promoter 1, sequence (Q04206 whole entry): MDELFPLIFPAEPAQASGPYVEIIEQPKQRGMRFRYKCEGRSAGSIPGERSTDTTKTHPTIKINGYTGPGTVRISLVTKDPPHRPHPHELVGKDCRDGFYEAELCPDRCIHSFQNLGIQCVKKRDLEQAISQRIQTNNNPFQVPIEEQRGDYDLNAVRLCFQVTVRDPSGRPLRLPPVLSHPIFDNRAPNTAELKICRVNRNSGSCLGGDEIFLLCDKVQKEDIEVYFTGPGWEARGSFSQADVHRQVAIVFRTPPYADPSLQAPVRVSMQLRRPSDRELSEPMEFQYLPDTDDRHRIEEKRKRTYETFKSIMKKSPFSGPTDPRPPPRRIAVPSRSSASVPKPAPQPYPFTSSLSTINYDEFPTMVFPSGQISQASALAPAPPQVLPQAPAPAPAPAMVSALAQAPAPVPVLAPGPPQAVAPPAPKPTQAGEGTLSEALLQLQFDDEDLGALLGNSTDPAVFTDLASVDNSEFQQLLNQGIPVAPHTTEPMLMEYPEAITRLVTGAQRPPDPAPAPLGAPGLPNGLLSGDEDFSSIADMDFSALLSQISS
NF-κB p65 binding to the Nfat5 promoter, sequence (Q04207 whole entry): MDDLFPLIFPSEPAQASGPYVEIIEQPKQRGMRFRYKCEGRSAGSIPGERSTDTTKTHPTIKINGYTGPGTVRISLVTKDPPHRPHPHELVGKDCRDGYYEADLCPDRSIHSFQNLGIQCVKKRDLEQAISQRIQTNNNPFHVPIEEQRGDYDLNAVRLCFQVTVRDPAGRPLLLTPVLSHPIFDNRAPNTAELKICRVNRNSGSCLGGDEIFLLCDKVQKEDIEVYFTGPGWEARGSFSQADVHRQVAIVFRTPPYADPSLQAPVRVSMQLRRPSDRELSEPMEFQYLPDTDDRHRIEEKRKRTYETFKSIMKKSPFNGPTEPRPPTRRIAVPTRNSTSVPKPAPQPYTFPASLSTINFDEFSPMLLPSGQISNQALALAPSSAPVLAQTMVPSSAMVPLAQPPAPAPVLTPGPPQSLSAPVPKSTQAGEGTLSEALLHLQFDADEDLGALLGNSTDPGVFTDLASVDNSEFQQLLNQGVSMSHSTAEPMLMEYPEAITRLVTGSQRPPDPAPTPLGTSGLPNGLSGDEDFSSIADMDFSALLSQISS

COc1ccc2cc3[n+](cc2c1OC)CCc1cc2c(cc1-3)OCO2 [Berberine, reference compound]
IC50 (NFAT5 [1]): 4 µM

COc1ccc2c(Cc3ccccc3F)c3n(c(=O)c2c1OC)CCc1cc2c(cc1-3)OCO2 [KRN5, 13-(2-Fluorobenzyl)-9,10-dimethoxy-5,6-dihydro-8H-[1,3]dioxolo[4,5-g]isoquinolino[3,2-a]isoquinolin-8-one]
IC50 (NFAT5 [1]): 0.75 µM | half-life ([2]; plasma, po): > 8 h | expressions of NFAT5, IL-6, MCP-1, and GM-CSF (RAW 264.7 macrophages; RAW 264.7, 1 μM, LPS 1 μg/ml 24 h): inhibited | efficacy in suppressing arthritis compared to methotrexate ([3]; oral 60 mg/kg, methotrexate 5 mg/kg orally twice a week): more potent | arthritis severity ([3]; oral 15 and 60 mg/kg every other day for 3 weeks from day 21): dose-dependently mitigated | serum anti-type II collagen IgG ([3]; oral, day 44): significantly decreased | side effects ([3]; oral, throughout the experiments (data not shown)): no side effects were noted | NFAT5 expression in spleen cells stimulated by LPS (splenocytes of CIA mice): reduced

COc1ccc2c(Cc3ccccc3F)c3[n+](cc2c1OC)CCc1cc2c(cc1-3)OCO2.[Br-] [KRN2, 13-(2-Fluorobenzyl)-9,10-dimethoxy-5,6-dihydro-[1,3]dioxolo[4,5-g]isoquinolino[3,2-a]isoquinolin-7-ium bromide]
IC50 (NFAT5 [1]): 0.1 µM | anti-NFAT5 activity relative to BBR (NFAT5 [1]; ratio of IC50 values, KRN2 versus BBR): 40 times | plasma level after oral administration ([2]; oral administration): not detectable | LPS-induced NFAT5 mRNA and protein expression (NFAT5 [4]; RAW 264.7, 0.8 μM, LPS 1 μg/ml): nearly completely blocked | translocation of NFAT5 into the nucleus (NFAT5 [4]; RAW 264.7, 0.8 μM, LPS 1 μg/ml 12 h): inhibited | LPS-stimulated increase in NFAT5 protein expression (NFAT5 [4]; RAW 264.7 macrophages, 0.5 μM, western blot): significantly suppressed | high salt-induced increase in NFAT5 mRNA and protein (NFAT5 [5]): did not repress | mRNA expression levels of Ar and Bgt (NFAT5 [5]; RAW 264.7 stimulated with high salt (NaCl 45 mM 12 h), 0.8 μM): had no effect | ROS (ROS): neither ROS nor p38 MAPK activity was affected | p38 MAPK activity (p38 MAPK): neither ROS nor p38 MAPK activity was affected | NFAT1-dependent reporter activity (NFAT1): only slightly inhibited | CREB-dependent reporter (luciferase) activity (CREB): not suppressed | ELK-dependent reporter (luciferase) activity (ELK): not suppressed | LPS-induced NFAT5 promoter activity (NFAT5 promoter; LPS 1 μg/ml 20 h): specifically repressed | high salt-induced NFAT5 promoter activity (NFAT5 promoter; NaCl 45 mM 20 h): failed to reduce | degradation of IκB (NF-κB p65): nor blocked | phosphorylation and translocation of p65 (NF-κB p65): neither influenced | recruitment of NF-κB p65 to the Nfat5 promoter region [6]: nearly completely eliminated | NF-κB p65 binding to Nfat5 promoter 1 [7]: dose-dependently inhibited | mRNA and protein expression levels of IL-6, TNF-α, and GM-CSF (RAW 264.7 macrophages; RAW 264.7, 0.8 μM, LPS 1 μg/ml): significantly decreased | expression level of iNOS (RAW 264.7 macrophages; RAW 264.7, LPS 1 μg/ml 24 h, western blot): dose-dependently lowered | NO production (RAW 264.7 cells): dose-dependently lowered | LPS-stimulated increase in NFAT5 protein and mRNA [8]: mitigated | expression levels of Il6 and Tnf ([8]; LPS): decreased | high salt-induced increase in Nfat5 mRNA expression [9]: neither mitigated | iNOS, IL-6, and TNF-α expressions (murine splenocytes): decreases | number of anti-F4/80+ cells infiltrated in joints ([10]; 3 mg/kg peritoneally): declined | paw swelling (ankle and footpad diameter) ([10]; 3 mg/kg peritoneally every day for 2 weeks, versus vehicle): significantly lower | inflammatory cell infiltration, synovial hyperplasia, and joint destruction (H&E) [10, 11]: lesser degrees | arthritis severity ([3]; 3 mg/kg peritoneally every day for 3 weeks from day 21): significantly decreased | serum levels of anti-type II collagen antibody, IL-6, and TNF-α ([3]; 3 mg/kg peritoneally, day 40): significantly decreased | inflammatory cell infiltration, synovial hyperplasia, and joint destruction [3, 11]: limited degree | number of anti-F4/80+ macrophages in joints [3, 11]: significantly lower | CIA development ([3]; oral 3 mg/kg every other day for 3 weeks from day 21 (data not shown)): failed to suppress

CC(C)C[C@@H](C=O)NC(=O)[C@H](CC(C)C)NC(=O)[C@H](CC(C)C)NC(=O)OCc1ccccc1 [MG132, reference compound] (Cbz-Leu-Leu-Leu-aldehyde)
NF-κB p65 binding to Nfat5 promoter 1 [7]: did not affect it

C[S+]([O-])c1ccc(-c2nc(-c3ccncc3)c(-c3ccc(F)cc3)[nH]2)cc1 (stereo not drawn) [SB253580, reference compound]
high salt-induced increase in NFAT5 mRNA and protein (NFAT5 [5]): completely blocked
